Reference: PubChem BioAssay AID504382 (The Scripps Research Institute Molecular Screening Center, 2011)
Hit rate of the full screen: of about 2,500 compounds, about 460 (18%) were called active. Only a sample is shown. A number with no mark means an inactive call.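 The calls were made as follows: active = mean activation above a cutoff of low control average plus 3 SD from the earlier screen (cut at about 12% in these data); inactive = the rest.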

Assay: IANBD-channel fluorescence artefacts in buffer – biochemical, artefact control for cardiac RTF calcium sensitizer project, confirmation (AID 504382)
Details: IANBD fluorescence interference counterscreen, EC20 Ca2+, at 7.2 µM, stronger effect = higher value, scaled: EC20 calcium 0, EC100 calcium 100
Summary of the method: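 Also added: EC20 calcium, 0.472 mM; dosing: single nominal 7.2 µM compound dose, 0.7% DMSO final; timing: 15 min, 25 °C; detection: fluorescence intensity, excitation 480 nm, emission 540 nm; replicates: each compound tested in triplicate wells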

Structure (SMILES) | fluorescence artifact activation
CN1CCc2c(sc3nc(SCC(N)=O)n(-c4ccccc4)c(=O)c23)C1 | -0.02%
Cc1cc2nc3c(=O)n(C4CCCCC4)c(=O)[nH]c3nc2cc1N | 9.65%
COc1cc(CCCN2C(=S)NC[C@@H]2CC2CCCCC2)cc(OC)c1OC | 7.7%
CN(C)c1ccc(/C=C/c2nc3ccccc3c(=O)n2CCO)cc1 | 127% (active)
Cn1c(=O)c2c(nc(NCCNC(=O)c3ccco3)n2Cc2ccccc2Cl)n(C)c1=O | 0.11%
C=C(C)c1sc(-c2ccc(Cl)cc2)nc1C | 0.11%
CCOC(=O)C1CCCN(C(=O)c2cccc(S(=O)(=O)N3CC(C)OC(C)C3)c2)C1 (centres undefined) | 0.05%
COc1ccc(-c2cc(C3CC3)nc(SCC(=O)c3cccs3)c2C#N)cc1 | 0.1%
CC(=O)c1nnn(-c2cccc(C#N)c2)c1C | 0.2%
CC(C)NC(=O)C1CCCN(c2nnc(-n3cccc3)s2)C1 (centres undefined) | 316% (active)
Cc1ccccc1NC(=S)Nc1ccc(Br)cc1 | -0.08%
O=C1c2ccccc2C(Nc2cccnc2)N1Cc1ccccc1Cl (centres undefined) | 10.4%
CC(C)NC(=O)/C(C#N)=C/c1ccc(N(C)C)o1 | 0.18%
COC(=O)c1sc(N2C(=O)C(O)=C(C(=O)c3ccc(C)o3)C2c2ccc(F)cc2)nc1C (centres undefined) | 7.6%
COC(=O)N1CCN(S(=O)(=O)c2ccc(F)cc2)CC1 | -0.07%
COc1ccc(C(=O)Nn2cnc3scc(-c4cccs4)c3c2=O)c(O)c1 | 7.33%
O=C(COc1ccccc1)NC(=S)Nc1cccc(NC(=O)c2ccccc2Cl)c1 | 0.01%
Nc1ccc2cc3[nH]c4cc(N)ccc4c3nc2c1 | 2.11%
CCN(CC)S(=O)(=O)c1ccc2[nH]cc(C(=O)NCCN3CCCCCC3)c(=O)c2c1 | 14.6% (active)
COc1ccc(C2C(C(=O)c3ccccc3)N3c4ccccc4C=CC3C2[N+](=O)[O-])cc1 (centres undefined) | 10.3%

Structure (SMILES) | fluorescence artifact activation
CC(C)(C)c1cc(NC(=O)c2cccc(S(=O)(=O)N3CCOCC3)c2)no1 | 7.6%
N=c1oc2c3c4c(cc2cc1C(=O)Nc1ccccc1)CCCN4CCC3 | 4.85%
CN(C)CCNC(=O)c1c(CSc2ccc(Cl)cc2)noc1C(=O)NCc1ccccc1 | 0.05%
O=C(c1ccncc1)N(Cc1ccccc1)Cc1nc2ccccc2c(=O)[nH]1 | 0.03%
Nc1c(S(=O)(=O)c2ccccc2)c2nc3ccccc3nc2n1Cc1ccco1 | 22.8% (active)
CCCCNc1nc(-c2ccccc2)nc(-n2ccnc2)n1 | 1.09%
CC(C)(ONC(=O)Nc1ccccc1Cl)C(=O)O | 314% (active)
C[C@H](CO)N1C[C@H](C)[C@@H](CN(C)Cc2ccc(Oc3ccccc3)cc2)Oc2c(NC(=O)C3CC3)cccc2C1=O | 20.1% (active)
Cc1cccc(/C=C2/SC(=O)N(Cc3ccccc3)C2=O)n1 | 15.4% (active)
Nc1nc(NCc2ccco2)nc(N2CCCCCC2)c1[N+](=O)[O-] | 1.86%
CC(C)(C)C(=O)c1sc2nc(-c3cccs3)cc(C(F)(F)F)c2c1N | 0.13%
N=c1n(Cc2ccccc2)c2ccccc2n1CC(O)c1ccco1 (centres undefined) | 7.18%
CCOc1ccc(C(C(=O)NC2CCCCC2)N(C(=O)Cc2cccs2)c2ccc(-n3cnnn3)c(OC)c2)cc1 (centres undefined) | 0.09%
Cc1ccsc1C1NC(=O)c2c(sc3c2CCN(C)C3)N1 (centres undefined) | 28.8% (active)
COC(=O)C1=C(CSc2nc3c(cc2C#N)CN(C)CC3)OC(N)=C(C#N)C1c1ccc(F)cc1 (centres undefined) | -0.02%
CCN1CC=C2C(C#N)=C(N)C(C#N)(C#N)C(c3cc(Cl)ccc3Cl)C2C1 (centres undefined) | 95% (active)
O=C(OCCN1C(=O)c2cccc3c(N4CCOCC4)ccc(c23)C1=O)c1ccccc1Cl | 0.47%
C=C1CCN([C@@H](Cc2ccccc2)C(=O)O)S(=O)(=O)c2ccccc21 | 4.75%
COc1ccc(/C=N/Nc2ncc(C(F)(F)F)cc2Cl)cc1OC | -0.02%
CCOc1ccc2noc3c2c1C(=O)c1ccccc1-3 | 0.02%

Structure (SMILES) | fluorescence artifact activation
Cc1cc(O)c(CN(C)C)c2c1C(=O)/C(=C/c1ccco1)O2 | 0%
Cc1cccc(NC(=O)CSc2nnc(CSc3nc(C)cc(C)n3)n2Cc2ccco2)c1 | 1.92%
COc1cc(/C=C/C(O)=C/C(=O)/C=C/c2ccc(O)cc2)ccc1O | 0.51%
CCCCC1OC2(C)OC(=N)C1(C#N)C(C#N)(C#N)C2c1ccccc1 (centres undefined) | 0.23%
Brc1ccc(C2=CC(c3ccco3)n3ncnc3N2)cc1 (centres undefined) | 0.04%
Cc1c(C=O)c2ccccn2c1C(=O)c1cccs1 | 3.43%
C[C@H]1CCC(=O)N([C@H](CSc2ccc(Br)cc2)Cc2ccccc2)CC1 | 0.11%
COC(=O)C1=COC(C)C2CN3CCc4c([nH]c5ccccc45)C3CC12 (centres undefined) | 1.05%
C[C@@H]1C=C(C(=O)N2CCOCC2)O[C@H](OCc2ccc(CO)cc2)C1 | 0.97%
COCCN1C(=O)/C(=C/c2ccc(N3CCCC3)cc2C)SC1=S | 0.17%
Cc1ccc(-c2ccc(OC(=O)c3ccc(=O)[nH]c3)c(C)c2)cc1 | 4.65%
O=C1/C(=C/c2ccc(Br)cc2)Oc2cc(O)ccc21 | 17.9% (active)
COc1cccc(/C=C(/C#N)c2nc3ccccc3[nH]2)c1OC(C)C(=O)O (centres undefined) | 0.54%
COc1cc(/C=C(/C#N)C(=O)NCCCc2ccccc2)ccc1OCC(=O)O | 0.24%
CCCn1c(N2CCN(CC(=O)c3c[nH]c4ccccc34)CC2)nc2c1c(=O)[nH]c(=O)n2C | 0.12%
Fc1ccc(CNCc2ccc(Br)cc2)cc1 | 0.02%
CCOC(=O)CCC(=O)NCc1ccc2c(c1)cc(C)n2C | 0.01%
Cc1nc(-c2ccc(C#N)cc2)cs1 | -0.01%
CCn1c(=O)c(C(=O)CN2CCCc3ccccc32)c(N)n(Cc2ccccc2)c1=O | 15.2% (active)
